According to ChEMBL document CHEMBL2029242 (J Med Chem, 2012):

Key:
[1] = Clearance in beagle dog at 1 mg/kg, iv and 10 mg/kg, po; type: ADME, organism-based, Canis lupus familiaris; conditions: in vivo
How it was run: (§1)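 Single-dose PK. Rats: male Sprague−Dawley, jugular-catheterized, 1 mg/kg iv in 3:1 PEG400/water (n = 2) and 10 mg/kg po in Pharmatek #6 (n = 3). Female athymic nude mice: 100 mg/kg po in Pharmatek #6 (n = 3). Beagle dogs and male cynomolgus monkeys (n = 3): crossover, 1 mg/kg iv and 10 mg/kg po in 22% HPβCD, overnight fast. Plasma LC-MS/MS to 24 h; noncompartmental parameters, mean ± SD.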

[2] = test system: HT-144; assay: Cytotoxicity against human HT144 cells expressing BRAF V600E mutant after 72 hrs by cell titer blue assay; type: functional, cell-based; conditions: HT-144, 72 h
How it was run: (§2)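 Cells were grown in ATCC-recommended media and kept overnight in 0.5% serum. They were then exposed to compound for 72 h, and Cell Titer Blue was added for 3 h. EC50 came from fluorometric concentration−response curves, run in duplicate and repeated at least once.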

[3] = target: Cytochrome P450 2C9 (Homo sapiens, UniProt P11712); assay: Inhibition of human CYP2C9; type: ADME
Chain of Cytochrome P450 2C9 (P11712 whole entry, canonical isoform): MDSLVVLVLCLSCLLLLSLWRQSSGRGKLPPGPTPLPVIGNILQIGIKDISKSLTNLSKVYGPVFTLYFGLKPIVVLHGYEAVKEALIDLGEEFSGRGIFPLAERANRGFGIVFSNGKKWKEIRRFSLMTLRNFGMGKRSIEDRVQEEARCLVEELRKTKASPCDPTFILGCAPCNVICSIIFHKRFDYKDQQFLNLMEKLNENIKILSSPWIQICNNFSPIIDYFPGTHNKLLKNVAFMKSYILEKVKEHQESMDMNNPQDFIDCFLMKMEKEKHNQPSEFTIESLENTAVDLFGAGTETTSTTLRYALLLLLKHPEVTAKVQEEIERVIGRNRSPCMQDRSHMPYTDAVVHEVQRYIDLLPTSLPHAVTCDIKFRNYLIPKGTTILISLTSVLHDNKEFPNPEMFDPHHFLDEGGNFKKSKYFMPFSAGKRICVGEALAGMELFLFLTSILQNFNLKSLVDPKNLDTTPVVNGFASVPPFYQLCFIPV
How it was run: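 Pooled human liver microsomes (0.25 mg/mL) with NADPH (1 mM) and five pooled probe substrates (testosterone, diclofenac, dextromethorphan, mephenytoin, phenacetin). Test compound ran at eight concentrations, 0.31−40 μM, 20 min at 37 °C, with pooled control inhibitors in parallel. Isoform-specific metabolites were measured by LC-MS/MS.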

[4] = test system: A-375; assay: Cytotoxicity against human A375 cells expressing BRAF V600E mutant after 72 hrs by cell titer blue assay; type: functional, cell-based; conditions: A-375, 72 h; how it was run: as §2
[5] = Oral bioavailability in beagle dog at 10 mg/kg; type: ADME, organism-based, Canis lupus familiaris; conditions: in vivo
How it was run: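 Male non-naive cynomolgus monkeys (2.6–3.4 kg) and beagle dogs (10.3–11.9 kg), n = 3 each, were dosed in a crossover design with a ≥7-day washout. Doses were 10 mg/kg by nasogastric gavage and 1 mg/kg as a saphenous iv bolus, both free base in 22% HPβCD. Animals were fasted overnight until about 4 h post dose. Femoral plasma was sampled from predose to 24 h and analyzed by LC-MS/MS. Parameters came from noncompartmental analysis; mean ± SD reported.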

[6] = target: Aurora kinase B (Homo sapiens, UniProt Q96GD4); assay: Inhibition of Aurora B in human HEK293 cells after 1 hr by competition binding assay; type: cell-based
How it was run: (§3)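 KINOMEscan competition binding. Binding reactions ran at rt for 1 h. Unbound kinase was captured on an immobilized affinity ligand and quantified by qPCR. Each kinase was tested individually.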

[7] = test system: Mus musculus; assay: Toxicity in athymic nude mouse xenografted with human COLO205 cells at 10 mg/kg, po bid for 14 days measured upto 1 week post dosing; type: organism-based, COLO 205; set-up: dose 10 mg/kg, route oral; conditions: in vivo
How it was run: (§4)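 Athymic nude mice (20–25 g) were inoculated subcutaneously in the flank with 1×10^6 Colo-205 cells. At 150–200 mm3 they were randomized (n = 10/group) to oral vehicle (22% HPβCD) or 10, 30 or 100 mg/kg BID for 14 days. Calipers were used three times weekly. Body weight and behavior were monitored, with 7–10 days of follow-up after dosing. Partial regression meant volume falling in ≥3 successive measurements, ending below baseline but still palpable.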

[8] = test system: Hs-578T; assay: Cytotoxicity against human Hs578T cells expressing wild type BRAF after 72 hrs by cell titer blue assay; type: functional, cell-based; how it was run: as §2
[9] = target: Serine/threonine-protein kinase B-raf (Homo sapiens, UniProt P15056); assay: Inhibition of wild type BRAF in human HEK293 cells after 1 hr by competition binding assay; type: cell-based; how it was run: as §3
Chain of Serine/threonine-protein kinase B-raf (P15056 whole entry): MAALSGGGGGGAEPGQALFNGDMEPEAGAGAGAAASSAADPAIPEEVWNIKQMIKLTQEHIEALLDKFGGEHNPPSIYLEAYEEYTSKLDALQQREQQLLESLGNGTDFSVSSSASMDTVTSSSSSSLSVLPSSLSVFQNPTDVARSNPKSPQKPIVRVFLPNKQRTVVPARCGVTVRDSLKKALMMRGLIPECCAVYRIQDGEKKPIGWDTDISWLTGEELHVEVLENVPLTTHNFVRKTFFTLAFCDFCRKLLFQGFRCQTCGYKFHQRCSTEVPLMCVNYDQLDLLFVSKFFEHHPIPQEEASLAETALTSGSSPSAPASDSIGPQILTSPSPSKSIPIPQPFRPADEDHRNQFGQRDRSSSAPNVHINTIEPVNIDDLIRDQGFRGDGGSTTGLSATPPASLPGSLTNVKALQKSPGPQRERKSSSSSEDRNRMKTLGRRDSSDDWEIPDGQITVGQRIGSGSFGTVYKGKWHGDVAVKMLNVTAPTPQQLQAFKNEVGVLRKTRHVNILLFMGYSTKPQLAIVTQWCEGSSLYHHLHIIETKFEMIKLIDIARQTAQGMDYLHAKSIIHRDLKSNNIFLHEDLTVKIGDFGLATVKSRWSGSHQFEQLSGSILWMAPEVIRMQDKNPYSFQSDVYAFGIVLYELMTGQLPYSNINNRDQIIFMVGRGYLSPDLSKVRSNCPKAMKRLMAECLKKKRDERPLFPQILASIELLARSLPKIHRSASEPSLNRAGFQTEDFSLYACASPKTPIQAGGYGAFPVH

[10] = Terminal half life in Sprague-Dawley rat at 1 mg/kg, iv and 10 mg/kg, po; type: ADME, organism-based; conditions: in vivo, read-out: beta t1/2 (converted)
How it was run: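 Male Sprague-Dawley rats (250–350 g, jugular-catheterized) received a single dose either iv at 1 mg/kg in 3:1 PEG400/water (n = 2) or po at 10 mg/kg in Pharmatek #6 (n = 3). Plasma was sampled at 5 min (iv only), 15 and 30 min, and 1, 2, 4, 6 and 24 h. Samples were analyzed by LC-MS/MS after acetonitrile precipitation. Parameters came from noncompartmental linear-trapezoidal analysis of individual animals.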

[11] = target: Mitogen-activated protein kinase 3 (Homo sapiens, UniProt P27361); assay: Inhibition of ERK1 in human HEK293 cells after 1 hr by competition binding assay; type: cell-based; how it was run: as §3
Chain of Mitogen-activated protein kinase 3 (P27361 whole entry): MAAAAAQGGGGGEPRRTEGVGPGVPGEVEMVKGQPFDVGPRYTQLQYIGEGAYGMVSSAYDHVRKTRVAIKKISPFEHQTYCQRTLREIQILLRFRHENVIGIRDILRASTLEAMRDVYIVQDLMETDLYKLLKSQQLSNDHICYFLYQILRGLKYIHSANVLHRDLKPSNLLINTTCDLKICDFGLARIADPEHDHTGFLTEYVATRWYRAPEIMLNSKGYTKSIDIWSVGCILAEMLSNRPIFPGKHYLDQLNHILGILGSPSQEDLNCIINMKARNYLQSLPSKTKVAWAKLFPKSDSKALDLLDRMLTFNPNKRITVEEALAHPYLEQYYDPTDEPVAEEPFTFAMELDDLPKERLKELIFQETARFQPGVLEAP

[12] = Half life in human liver microsomes; type: ADME, Microsome
How it was run: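 Pooled liver microsomes (0.5 mg/mL) in 0.1 M phosphate pH 7.4 with 6.5 mM MgCl2 and compound at 1 μM (0.2% DMSO). NADPH (1 mM) started the reaction at 37 °C, with minus-NADPH and testosterone controls. Aliquots taken at 0, 5, 15, 30 and 60 min were quenched in acetonitrile; duplicates.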

[13] = AUC (0 to 24 hrs) in beagle dog at 10 mg/kg, po; type: ADME, organism-based, Canis lupus familiaris; set-up: time < 24 hr, dose 10 mg/kg, route oral; conditions: plasma; how it was run: as §1
[14] = target: Dual specificity mitogen-activated protein kinase kinase 2 (Homo sapiens, UniProt P36507); assay: Inhibition of MEK2 in human HEK293 cells after 1 hr by competition binding assay; type: cell-based; how it was run: as §3
Chain of Dual specificity mitogen-activated protein kinase kinase 2 (P36507 whole entry): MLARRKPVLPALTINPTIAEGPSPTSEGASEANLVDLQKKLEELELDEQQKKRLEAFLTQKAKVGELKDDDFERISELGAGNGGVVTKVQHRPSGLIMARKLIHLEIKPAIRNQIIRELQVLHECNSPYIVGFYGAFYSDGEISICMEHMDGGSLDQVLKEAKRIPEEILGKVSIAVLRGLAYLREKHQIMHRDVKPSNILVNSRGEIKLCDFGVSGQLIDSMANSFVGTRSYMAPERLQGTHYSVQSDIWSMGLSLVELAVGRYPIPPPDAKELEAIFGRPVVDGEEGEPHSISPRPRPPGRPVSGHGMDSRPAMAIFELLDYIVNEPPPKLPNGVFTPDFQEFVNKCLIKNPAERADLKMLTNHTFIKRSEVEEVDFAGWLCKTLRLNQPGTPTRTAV

[15] = test system: COLO-679; assay: Cytotoxicity against human COLO679 cells expressing BRAF V600E mutant after 72 hrs by cell titer blue assay; type: functional, cell-based; conditions: COLO-679, 72 h; how it was run: as §2
[16] = target: ALK tyrosine kinase receptor (Homo sapiens, UniProt Q9UM73); assay: Inhibition of ALK in human HEK293 cells after 1 hr by competition binding assay; type: cell-based
How it was run: (§5)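 Unbound kinase was captured on immobilized affinity ligand and quantified by qPCR. Kd came from eleven serial 3-fold dilutions, as the mean of duplicates.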

[17] = test system: Mus musculus; assay: Toxicity in athymic nude mouse xenografted with human COLO205 cells at 100 mg/kg, po bid for 14 days measured upto 1 week post dosing; type: organism-based, COLO 205; set-up: dose 100 mg/kg, route oral; conditions: in vivo; how it was run: as §4
[18] = target: Serine/threonine-protein kinase PLK1 (Homo sapiens, UniProt P53350); assay: Inhibition of PLK1 in human HEK293 cells after 1 hr by competition binding assay; type: cell-based; how it was run: as §3
Chain of Serine/threonine-protein kinase PLK1 (P53350 whole entry): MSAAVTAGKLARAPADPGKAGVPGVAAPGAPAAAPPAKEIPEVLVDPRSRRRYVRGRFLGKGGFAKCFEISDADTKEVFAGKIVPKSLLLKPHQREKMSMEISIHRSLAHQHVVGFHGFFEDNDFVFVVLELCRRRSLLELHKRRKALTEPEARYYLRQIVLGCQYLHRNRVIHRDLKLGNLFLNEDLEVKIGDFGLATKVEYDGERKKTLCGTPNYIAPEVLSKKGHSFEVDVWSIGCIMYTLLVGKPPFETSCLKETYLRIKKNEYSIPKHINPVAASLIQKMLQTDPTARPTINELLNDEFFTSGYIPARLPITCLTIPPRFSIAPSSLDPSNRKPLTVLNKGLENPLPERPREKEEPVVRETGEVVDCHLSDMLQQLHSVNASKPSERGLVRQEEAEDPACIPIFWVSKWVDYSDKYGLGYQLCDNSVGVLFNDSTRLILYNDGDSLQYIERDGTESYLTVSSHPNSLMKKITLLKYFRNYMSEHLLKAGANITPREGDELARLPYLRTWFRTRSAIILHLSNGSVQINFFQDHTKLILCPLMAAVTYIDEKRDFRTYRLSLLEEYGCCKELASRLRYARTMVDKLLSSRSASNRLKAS

[19] = test system: Mus musculus; assay: Inhibition of BRAF V600E mutant-mediated MEK phosphorylation in human COLO205 cells xenografted in athymic nude mouse at 55 mg/kg, po after 10 hrs; type: functional; conditions: COLO 205, 10 h
How it was run: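 Mice bearing Colo-205 xenografts got one oral dose in 22% HPβCD; vehicle controls were run. Tumors were collected at time points over 24 h and lysed. pMEK and total MEK in the lysates were measured by immunoblotting and ELISA, and pMEK was normalized to total MEK.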

[20] = target: hERG (KCNH2) (Homo sapiens, UniProt Q12809); assay: Inhibition of human ERG at 10 uM
Chain of hERG (KCNH2) (Q12809 whole entry): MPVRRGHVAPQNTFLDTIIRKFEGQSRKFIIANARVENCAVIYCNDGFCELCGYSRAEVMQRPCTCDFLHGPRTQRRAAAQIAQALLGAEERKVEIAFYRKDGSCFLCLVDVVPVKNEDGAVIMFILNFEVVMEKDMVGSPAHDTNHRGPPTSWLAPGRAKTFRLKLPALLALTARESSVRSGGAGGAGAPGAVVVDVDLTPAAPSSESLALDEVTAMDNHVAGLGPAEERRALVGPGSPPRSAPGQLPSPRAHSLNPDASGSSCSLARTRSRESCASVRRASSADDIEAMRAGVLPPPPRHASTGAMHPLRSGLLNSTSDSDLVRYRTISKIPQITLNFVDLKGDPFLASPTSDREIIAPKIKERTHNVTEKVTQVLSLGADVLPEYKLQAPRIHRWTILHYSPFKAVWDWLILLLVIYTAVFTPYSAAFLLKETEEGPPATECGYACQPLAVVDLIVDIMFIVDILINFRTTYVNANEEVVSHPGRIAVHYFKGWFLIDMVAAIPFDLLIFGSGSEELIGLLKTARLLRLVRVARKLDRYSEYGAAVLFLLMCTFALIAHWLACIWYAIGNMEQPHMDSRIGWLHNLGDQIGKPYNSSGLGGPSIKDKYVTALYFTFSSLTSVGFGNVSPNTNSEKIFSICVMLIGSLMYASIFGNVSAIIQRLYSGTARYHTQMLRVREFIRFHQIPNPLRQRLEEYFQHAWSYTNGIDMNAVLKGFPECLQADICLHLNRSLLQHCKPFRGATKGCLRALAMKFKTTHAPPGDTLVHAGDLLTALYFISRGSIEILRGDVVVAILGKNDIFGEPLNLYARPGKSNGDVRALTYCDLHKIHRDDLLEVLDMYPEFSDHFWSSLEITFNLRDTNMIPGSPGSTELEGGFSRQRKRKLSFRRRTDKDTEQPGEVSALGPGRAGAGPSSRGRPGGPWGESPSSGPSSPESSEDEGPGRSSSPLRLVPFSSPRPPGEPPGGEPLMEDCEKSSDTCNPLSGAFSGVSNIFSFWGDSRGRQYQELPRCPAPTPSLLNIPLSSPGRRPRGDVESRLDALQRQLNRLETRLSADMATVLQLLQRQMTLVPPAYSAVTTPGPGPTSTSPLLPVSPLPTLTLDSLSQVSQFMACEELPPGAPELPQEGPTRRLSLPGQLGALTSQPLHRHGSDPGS
How it was run: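 Whole-cell patch clamp on CHO cells stably expressing hERG. Baseline was set in external solution with 0.1% DMSO. Test article was then applied until steady state, up to 12 min.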

[21] = Cmax in Cynomolgus monkey at 10 mg/kg, po; type: ADME, organism-based, Macaca fascicularis; set-up: dose 10 mg/kg, route oral; conditions: in vivo; how it was run: as §1
[22] = target: Dual specificity mitogen-activated protein kinase kinase 1 (Homo sapiens, UniProt Q02750); assay: Inhibition of MEK1 in human HEK293 cells after 1 hr by competition binding assay; type: cell-based; how it was run: as §3
[23] = target: Tyrosine-protein kinase JAK3 (Homo sapiens, UniProt P52333); assay: Inhibition of JAK3 in human HEK293 cells after 1 hr by competition binding assay; type: cell-based; how it was run: as §5
Chain of Tyrosine-protein kinase JAK3 (P52333 whole entry): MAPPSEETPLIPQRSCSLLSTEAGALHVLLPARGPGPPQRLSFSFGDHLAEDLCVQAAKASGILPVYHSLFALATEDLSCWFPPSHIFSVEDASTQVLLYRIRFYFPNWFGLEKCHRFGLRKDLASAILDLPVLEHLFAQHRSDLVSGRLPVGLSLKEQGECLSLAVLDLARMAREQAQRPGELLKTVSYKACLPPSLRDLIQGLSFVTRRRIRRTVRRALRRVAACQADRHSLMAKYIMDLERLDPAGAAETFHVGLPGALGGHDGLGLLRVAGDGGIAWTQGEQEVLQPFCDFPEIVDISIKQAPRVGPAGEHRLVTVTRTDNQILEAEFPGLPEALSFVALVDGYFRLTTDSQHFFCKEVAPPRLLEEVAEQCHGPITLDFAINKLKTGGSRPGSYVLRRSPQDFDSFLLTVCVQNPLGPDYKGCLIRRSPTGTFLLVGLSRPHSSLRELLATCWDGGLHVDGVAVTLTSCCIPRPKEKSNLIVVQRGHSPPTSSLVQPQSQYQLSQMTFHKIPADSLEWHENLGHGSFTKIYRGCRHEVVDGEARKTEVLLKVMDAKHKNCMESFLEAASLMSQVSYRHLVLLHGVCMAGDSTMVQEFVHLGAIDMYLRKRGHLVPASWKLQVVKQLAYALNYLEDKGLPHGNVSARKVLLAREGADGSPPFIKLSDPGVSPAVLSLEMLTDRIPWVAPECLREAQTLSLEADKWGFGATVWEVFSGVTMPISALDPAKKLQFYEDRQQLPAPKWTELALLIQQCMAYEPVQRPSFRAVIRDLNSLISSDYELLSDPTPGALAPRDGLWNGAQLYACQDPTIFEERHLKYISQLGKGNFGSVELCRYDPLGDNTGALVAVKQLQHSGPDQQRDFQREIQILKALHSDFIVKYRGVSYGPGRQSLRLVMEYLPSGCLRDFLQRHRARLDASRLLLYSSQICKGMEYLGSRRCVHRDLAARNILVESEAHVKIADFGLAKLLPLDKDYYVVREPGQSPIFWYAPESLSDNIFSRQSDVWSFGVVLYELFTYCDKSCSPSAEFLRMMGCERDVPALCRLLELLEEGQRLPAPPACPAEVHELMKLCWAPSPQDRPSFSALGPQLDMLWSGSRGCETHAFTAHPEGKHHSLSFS

## COc1cc2ncnc(Oc3cccc(NC(=O)Nc4cc(C(C)(C)C(F)(F)F)on4)c3)c2cc1OC [CEP-32496]
[1]
  clearance: 0.3 L/h/kg
[2]
  EC50: 0.228 µM
[3]
  IC50: > 10 µM
[4]
  IC50: 0.078 µM
[5]
  bioavailability: 100%
[6]
  Kd: > 10 µM
[7]
  Activity: Non-toxic
[8]
  EC50: 2.74 µM
[9]
  Kd: 0.036 µM
[10]
  half-life: 7.8 h
[11]
  Kd: > 10 µM
[12]
  half-life: > 1 h
[13]
  AUC(0-t) at 24 h: 55.1 µM·h
[14]
  Kd: 8.3 µM
[15]
  EC50: 0.211 µM
[16]
  Kd: > 10 µM
[17]
  Activity: Non-toxic
[18]
  Kd: > 10 µM
[19]
  inhibition in vivo at 55 mg/kg: 57%
[20]
  inhibition at 10 µM: < 10%
[21]
  Cmax: 4.3 µM
[22]
  Kd: 7.1 µM
[23]
  Kd: > 10 µM
